Measured values reported in ChEMBL document CHEMBL3414544, “PAINS in the assay: chemical mechanisms of assay interference and promiscuous enzymatic inhibition observed during a sulfhydryl-scavenging HTS” (J Med Chem, 2015).
pIC50: −log10 of the molar value. The source made the active and inactive calls. Unless noted, the calls are words filed in the database; no cut-off is given here.

Experiments:
[1] = target: T1, Lupus La protein (Homo sapiens) (UniProt P05455); test: Induction of thiol reactivity with La protein (unknown origin) using […] assessed as protein reactivity by ALARM NMR in presence of 20 mM DTT
T1 sequence (whole entry): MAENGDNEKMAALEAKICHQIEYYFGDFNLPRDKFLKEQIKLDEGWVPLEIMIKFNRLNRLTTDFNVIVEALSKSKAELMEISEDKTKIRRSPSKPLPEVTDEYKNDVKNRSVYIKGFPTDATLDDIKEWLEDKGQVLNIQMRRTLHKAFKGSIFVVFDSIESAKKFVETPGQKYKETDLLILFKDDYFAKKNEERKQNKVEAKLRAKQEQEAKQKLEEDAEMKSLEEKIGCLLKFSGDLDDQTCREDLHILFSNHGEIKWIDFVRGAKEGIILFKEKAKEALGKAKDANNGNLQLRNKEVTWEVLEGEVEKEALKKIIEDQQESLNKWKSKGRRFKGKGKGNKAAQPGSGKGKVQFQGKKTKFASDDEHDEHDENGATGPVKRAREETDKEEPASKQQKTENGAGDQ
Method in brief: (§1)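 ALARM NMR with recombinant La antigen expressed in E. coli Rosetta, 15N-labelled and 13C-labelled at Leu/Ile δ-methyl and Val γ-methyl groups; protein pre-reduced with 20 mM DTT then dialysed DTT-free under N2.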

[2] = target: T2, Histone acetyltransferase p300 (Homo sapiens, UniProt Q09472); test: Inhibition of recombinant histone acetyltransferase p300 (unknown origin) using dH3-H4 tetramer and [3H]-acetyl-CoA assessed as acetate incorporation after 5 mins by liquid scintillation counting in presence of 1 mM DTT
[3] = target: T3, Histone acetyltransferase RTT109 (Saccharomyces cerevisiae (strain ATCC 204508 / S288c) (Baker's yeast)) (UniProt Q07794); test: Inhibition of Vps75-stimulated recombinant Saccharomyces cerevisiae histone acetyltransferase Rtt109 assessed as H3K27 acetylated product at […] after 45 mins by Slot bolt inhibiton assay
T3 sequence (whole entry): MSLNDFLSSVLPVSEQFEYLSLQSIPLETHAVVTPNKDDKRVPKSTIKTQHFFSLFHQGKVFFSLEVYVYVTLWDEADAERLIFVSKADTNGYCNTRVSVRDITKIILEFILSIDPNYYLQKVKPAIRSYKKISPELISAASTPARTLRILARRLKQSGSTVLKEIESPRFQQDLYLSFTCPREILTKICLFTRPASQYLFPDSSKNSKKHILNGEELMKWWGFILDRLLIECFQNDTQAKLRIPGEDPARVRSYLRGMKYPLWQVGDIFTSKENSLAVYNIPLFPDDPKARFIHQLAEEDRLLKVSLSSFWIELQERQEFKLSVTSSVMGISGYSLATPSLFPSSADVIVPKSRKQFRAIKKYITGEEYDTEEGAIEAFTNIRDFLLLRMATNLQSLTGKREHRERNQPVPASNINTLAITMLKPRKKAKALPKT

[4] = target: T1, Lupus La protein (Homo sapiens); test: Induction of thiol reactivity with La protein (unknown origin) using […] assessed as protein reactivity by ALARM NMR; method in brief: as §1
[5] = target: T3, Histone acetyltransferase RTT109 (Saccharomyces cerevisiae (strain ATCC 204508 / S288c) (Baker's yeast)); test: Inhibition of Vps75-stimulated recombinant Saccharomyces cerevisiae histone acetyltransferase Rtt109 using [3H]-acetyl-CoA assessed as acetate incorporation […] by liquid scintillation counting in presence of 1 mM DTT
[6] = target: T3, Histone acetyltransferase RTT109 (Saccharomyces cerevisiae (strain ATCC 204508 / S288c) (Baker's yeast)); test: Inhibition of Vps75-stimulated recombinant Saccharomyces cerevisiae histone acetyltransferase Rtt109 assessed as H3K56 acetylated product at […] after 45 mins by Slot bolt inhibiton assay
[7] = target: Histone acetyltransferase GCN5 (Saccharomyces cerevisiae S288c) (UniProt Q03330); test: Inhibition of yeast histone acetyltransferase Gcn5-Ada2-Ada3 complex using tetramer and [3H]-acetyl-CoA assessed as acetate incorporation […] by liquid scintillation counting in presence of 1 mM DTT
[8] = target: Histone acetyltransferase GCN5 (Saccharomyces cerevisiae S288c, UniProt Q03330); test: Inhibition of yeast histone acetyltransferase Gcn5-Ada2-Ada3 complex using tetramer and [3H]-acetyl-CoA assessed as acetate incorporation after 30 mins by liquid scintillation counting; conditions: for pIC50: read-out: IC50
[9] = target: T2, Histone acetyltransferase p300; test: Inhibition of recombinant histone acetyltransferase p300 (unknown origin) using dH3-H4 tetramer and [3H]-acetyl-CoA assessed as acetate incorporation […] by liquid scintillation counting; conditions: for pIC50: read-out: IC50
[10] = target: T4, Histone acetyltransferase RTT109 (Saccharomyces cerevisiae (strain ATCC 204508 / S288c) (Baker's yeast), UniProt Q07794); test: Inhibition of Vps75-stimulated recombinant Saccharomyces cerevisiae histone acetyltransferase Rtt109 using [3H]-acetyl-CoA assessed as acetate incorporation after 30 mins by liquid scintillation counting; conditions: for pIC50: read-out: IC50
T4 sequence (Q07794 whole entry): T3 sequence (whole entry)

[11] = target: T4, Histone acetyltransferase RTT109; test: Inhibition of Vps75-stimulated recombinant Saccharomyces cerevisiae histone acetyltransferase Rtt109 using Asf1-dH3-H4 as substrate assessed as coenzyme A production after 45 mins by CPM based HTS assay; conditions: for pIC50: read-out: IC50
Method in brief: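 Recombinant Rtt109–Vps75 at 50 nM, with Asf1–dH3–H4 as substrate and acetyl-CoA as acetyl donor. Buffer contained freshly prepared 0.01% Triton X-100. The CoA product was detected by fluorescence of its CPM adduct. Plates had Z′ ≥0.5. IC50 came from a four-parameter variable-slope fit.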

[12] = Fluorescence quenching in HTS buffer with […] CoA assessed as fluorescence signal reduction at 10 uM after 10 mins; type: physicochemical
[13] = Fluorescence quenching assessed as fluorescence signal reduction at 10 uM after 10 mins; type: physicochemical
Method in brief: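 CPM (20 μM final) and CoA (5 μM final) reacted to completion in assay buffer (stable plateau, usually ~5 min); adduct solution added to wells preplated with compound; shaken 5 min, equilibrated 5 min at room temperature; fluorescence intensity read as percent signal reduction versus DMSO controls. Flagged as quencher at >20% signal reduction at 10 μM final compound.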

[14] = Fluorescence quenching in HTS buffer with 20 uM 7-diethylamino-3-(4'-maleimidyl-phenyl)-4-methylcoumarin assessed as fluorescence signal reduction at 10 uM after 10 mins; type: physicochemical
[15] = Fluorescence quenching in HTS buffer assessed as fluorescence signal reduction at 10 uM after 10 mins; type: physicochemical
[16] = Chemical stability of the compound in HTS buffer assessed as GSH adduct formation measured as retention time after 15 mins by UPLC-MS analysis; type: physicochemical; conditions: 0.25 h
Method in brief: (§2)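 Compound (typically 0.5 mM final) incubated in HTS buffer (pH 8.0) for 5, 15 or 30 min, then reduced glutathione added (2 equiv per 1 equiv compound); aliquots analysed by UPLC–MS (BEH C18 column, ELS and 254 nm traces) 5 min after GSH addition, and the same sample re-analysed 15 min later. HTS-like conditions but 5% DMSO, no detergent.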

[17] = Chemical stability of the compound in HTS buffer assessed as GSH adduct formation measured as retention time after 5 mins by UPLC-MS analysis; type: physicochemical; method in brief: as §2

T2 sequence (Q09472 whole entry): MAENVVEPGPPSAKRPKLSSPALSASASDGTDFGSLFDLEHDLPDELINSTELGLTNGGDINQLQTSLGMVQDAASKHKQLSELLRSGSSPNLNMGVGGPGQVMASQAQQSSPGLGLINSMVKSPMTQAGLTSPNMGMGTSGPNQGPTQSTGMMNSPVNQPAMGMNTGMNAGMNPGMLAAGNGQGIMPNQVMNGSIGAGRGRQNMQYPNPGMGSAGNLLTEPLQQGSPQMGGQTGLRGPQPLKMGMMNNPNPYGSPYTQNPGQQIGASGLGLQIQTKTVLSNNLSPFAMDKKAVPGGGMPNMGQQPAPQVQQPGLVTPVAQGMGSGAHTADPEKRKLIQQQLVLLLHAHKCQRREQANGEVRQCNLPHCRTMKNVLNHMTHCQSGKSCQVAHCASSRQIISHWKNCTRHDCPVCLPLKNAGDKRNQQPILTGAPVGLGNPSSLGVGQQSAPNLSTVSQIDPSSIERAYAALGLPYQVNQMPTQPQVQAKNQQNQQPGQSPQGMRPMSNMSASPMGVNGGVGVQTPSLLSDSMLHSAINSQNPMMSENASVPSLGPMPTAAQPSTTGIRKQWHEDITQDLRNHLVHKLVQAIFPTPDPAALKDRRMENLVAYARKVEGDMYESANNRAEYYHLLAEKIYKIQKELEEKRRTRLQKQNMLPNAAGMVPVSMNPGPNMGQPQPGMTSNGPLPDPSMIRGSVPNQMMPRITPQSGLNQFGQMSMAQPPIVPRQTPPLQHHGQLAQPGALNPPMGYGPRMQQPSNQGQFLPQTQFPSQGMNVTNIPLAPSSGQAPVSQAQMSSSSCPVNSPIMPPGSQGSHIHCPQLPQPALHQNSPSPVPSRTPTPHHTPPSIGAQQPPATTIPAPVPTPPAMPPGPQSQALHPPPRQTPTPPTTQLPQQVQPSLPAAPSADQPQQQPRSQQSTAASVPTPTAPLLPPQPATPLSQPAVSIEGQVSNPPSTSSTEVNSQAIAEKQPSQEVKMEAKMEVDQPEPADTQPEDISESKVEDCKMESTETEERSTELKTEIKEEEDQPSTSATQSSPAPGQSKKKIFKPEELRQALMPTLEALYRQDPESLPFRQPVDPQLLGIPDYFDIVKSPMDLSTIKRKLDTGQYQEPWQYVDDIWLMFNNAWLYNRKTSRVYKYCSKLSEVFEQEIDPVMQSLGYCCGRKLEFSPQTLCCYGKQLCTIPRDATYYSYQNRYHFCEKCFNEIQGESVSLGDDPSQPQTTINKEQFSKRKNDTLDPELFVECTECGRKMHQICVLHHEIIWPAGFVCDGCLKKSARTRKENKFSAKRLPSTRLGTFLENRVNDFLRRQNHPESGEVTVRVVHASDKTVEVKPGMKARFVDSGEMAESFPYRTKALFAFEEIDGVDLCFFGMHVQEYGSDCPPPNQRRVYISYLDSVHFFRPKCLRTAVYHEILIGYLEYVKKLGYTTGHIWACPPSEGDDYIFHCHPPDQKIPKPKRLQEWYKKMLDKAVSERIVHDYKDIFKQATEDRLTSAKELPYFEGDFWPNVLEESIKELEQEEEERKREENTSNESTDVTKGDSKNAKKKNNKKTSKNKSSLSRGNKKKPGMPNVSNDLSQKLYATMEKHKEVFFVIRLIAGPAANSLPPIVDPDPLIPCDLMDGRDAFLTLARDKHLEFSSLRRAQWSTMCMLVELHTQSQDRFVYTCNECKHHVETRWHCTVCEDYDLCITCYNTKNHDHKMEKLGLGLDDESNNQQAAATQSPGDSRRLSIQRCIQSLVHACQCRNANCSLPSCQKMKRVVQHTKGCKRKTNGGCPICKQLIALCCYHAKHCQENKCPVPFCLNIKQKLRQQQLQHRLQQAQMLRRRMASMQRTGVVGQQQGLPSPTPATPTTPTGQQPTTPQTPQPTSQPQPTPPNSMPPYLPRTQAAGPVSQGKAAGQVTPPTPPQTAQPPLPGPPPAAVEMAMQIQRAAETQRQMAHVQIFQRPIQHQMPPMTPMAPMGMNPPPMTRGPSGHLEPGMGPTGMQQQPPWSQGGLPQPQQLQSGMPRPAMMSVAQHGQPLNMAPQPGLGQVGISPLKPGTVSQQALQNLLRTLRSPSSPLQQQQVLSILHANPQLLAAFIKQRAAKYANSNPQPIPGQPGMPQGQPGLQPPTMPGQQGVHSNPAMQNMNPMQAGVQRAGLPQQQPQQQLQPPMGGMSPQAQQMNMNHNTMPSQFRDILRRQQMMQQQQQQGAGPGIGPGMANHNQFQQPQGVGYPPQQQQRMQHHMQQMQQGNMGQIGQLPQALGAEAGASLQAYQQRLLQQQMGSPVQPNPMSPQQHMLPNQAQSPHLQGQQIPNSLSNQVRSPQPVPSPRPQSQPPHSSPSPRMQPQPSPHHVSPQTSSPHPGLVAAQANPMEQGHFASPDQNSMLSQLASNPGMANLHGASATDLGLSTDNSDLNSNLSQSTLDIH
Sequence of Histone acetyltransferase GCN5 (Q03330 whole entry): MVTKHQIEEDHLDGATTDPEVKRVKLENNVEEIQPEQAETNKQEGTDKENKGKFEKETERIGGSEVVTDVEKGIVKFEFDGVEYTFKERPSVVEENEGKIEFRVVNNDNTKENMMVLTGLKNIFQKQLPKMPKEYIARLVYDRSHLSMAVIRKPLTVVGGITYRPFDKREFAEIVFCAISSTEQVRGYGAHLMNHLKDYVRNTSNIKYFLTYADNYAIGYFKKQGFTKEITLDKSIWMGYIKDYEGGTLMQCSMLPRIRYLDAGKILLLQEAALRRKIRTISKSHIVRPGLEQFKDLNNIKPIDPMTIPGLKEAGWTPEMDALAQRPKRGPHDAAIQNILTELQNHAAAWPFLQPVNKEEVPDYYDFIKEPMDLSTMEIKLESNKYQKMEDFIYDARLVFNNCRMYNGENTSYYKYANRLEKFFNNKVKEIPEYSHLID
Sequence of Histone acetyltransferase GCN5 (Saccharomyces cerevisiae S288c) (Q03330 whole entry): as above

O=S(=O)(Nc1cc(Sc2ncn[nH]2)c(O)c2ccccc12)c1ccc2ccccc2c1
Activity [1]: inactive | Activity [2]: Active | Activity [3]: Active | Activity [4]: Active | Activity [5]: Active | Activity [6]: Active | Activity [7]: Active

OC(Cn1cncn1)(Cn1cncn1)c1ccc(F)cc1F [FLUCONAZOLE]
Activity [2]: inactive | IC50 [8]: Not Active | Activity [5]: inactive | IC50 [9]: Not Active | IC50 [10]: Not Active | IC50 [11]: Not Active | Activity [7]: inactive

O=[N+]([O-])c1c(Sc2nnnn2-c2ccccc2)cc(Cl)c2nonc12
Activity [12]: Not Active | Activity [13]: Not Active | Activity [2]: Active | pIC50 [8]: 5.80 | Activity [14]: Not Active | Activity [3]: Active | Activity [5]: Active | Activity [15]: Not Active | Activity [6]: Active | pIC50 [9]: 5.96 | pIC50 [10]: 6.11 | pIC50 [11]: 5.64 | Activity [7]: Active

CCN(CC)c1ccc2c(C)c(-c3ccc(N4C(=O)C=CC4=O)cc3)c(=O)oc2c1
Activity [2]: Active | pIC50 [8]: 5.96 | Activity [5]: Active | pIC50 [9]: 6.59 | pIC50 [10]: 6.59 | Activity [7]: Active

COc1ccc(-c2nnc(SC3CC(=O)N(c4ccc(Cl)cc4)C3=O)[nH]2)cc1 (stereo not given)
Activity [12]: Not Active | Activity [13]: Not Active | Activity [2]: Active | pIC50 [8]: 5.17 | Activity [14]: Not Active | Activity [3]: Active | Activity [5]: Active | Activity [15]: Not Active | Activity [6]: Active | pIC50 [9]: 5.55 | Activity [7]: Active

O=S(=O)(Nc1cc(Sc2nc[nH]n2)c(O)c2ccccc12)c1ccc2ccccc2c1
Activity [12]: Not Active | Activity [13]: Not Active | pIC50 [8]: 5.60 | Activity [14]: Not Active | Activity [15]: Not Active | Retention_time [16]: 3.28 min | Retention_time [17]: 3.69 min | pIC50 [9]: 6.29

Cc1ccc(-c2nc(N)s[n+]2-c2ccccc2)cc1.[Br-]
Activity [12]: Not Active | Activity [13]: Not Active | Activity [2]: Active | pIC50 [8]: 5.28 | Activity [14]: Not Active | Activity [3]: Active | Activity [5]: Active | Activity [15]: Not Active | Activity [6]: Active | pIC50 [9]: 5.74 | Activity [7]: Active

O=S1(=O)C=C(Sc2nnnn2-c2ccccc2)c2ccccc21
Activity [12]: Not Active | Activity [13]: Not Active | Activity [2]: Active | pIC50 [8]: 4.70 | Activity [14]: Not Active | Activity [3]: Active | Activity [5]: Active | Activity [15]: Not Active | Activity [6]: Active | Activity [7]: Active

O=C(O)CSc1cc(NS(=O)(=O)c2ccc(Br)cc2)c2ccccc2c1O
Activity [12]: Not Active | Activity [13]: Not Active | Activity [2]: Active | pIC50 [8]: 5.92 | Activity [14]: Active | Activity [15]: Not Active | pIC50 [9]: 6.48 | pIC50 [10]: 6.89 | IC50 [11]: Not Active | Activity [7]: Active

O=S(=O)(Nc1cc(Sc2nc[nH]n2)c(O)c2ccccc12)c1ccc(Br)cc1
Activity [12]: Not Active | Activity [13]: Not Active | Activity [2]: Active | pIC50 [8]: 5.28 | Activity [14]: Not Active | Activity [3]: Active | Activity [5]: Active | Activity [15]: Not Active | Activity [6]: Active | pIC50 [9]: 5.96 | Activity [7]: Active

CNc1nc(-c2ccccc2)[n+](-c2ccc(C)cc2)s1.[Br-]
Activity [12]: Not Active | Activity [13]: Not Active | Activity [2]: Active | pIC50 [8]: 5.09 | Activity [14]: Not Active | Activity [3]: Active | Activity [5]: Active | Activity [15]: Not Active | Activity [6]: Active | pIC50 [9]: 5.70 | Activity [7]: Active

O=S1(=O)C=C(Sc2nnc(-c3ccccc3)o2)c2ccccc21
Activity [12]: Not Active | Activity [13]: Not Active | Activity [2]: Active | pIC50 [8]: 4.96 | Activity [14]: Not Active | Activity [3]: Active | Activity [5]: Active | Activity [15]: Not Active | Activity [6]: Active | pIC50 [9]: 4.96 | Activity [7]: Active

C=C(C)[C@@H](CC=C(C)C)C[C@@]12C[C@@H](CC=C(C)C)C(C)(C)[C@@](CC=C(C)C)(C(=O)C(C(=O)c3ccc(O)c(O)c3)=C1O)C2=O [GARCINOL]
Activity [2]: inactive | pIC50 [8]: 5.59 | Activity [5]: inactive | pIC50 [9]: 5.77 | Activity [7]: inactive

O=S1(=O)C=C(Sc2nnc(-c3ccncc3)o2)c2ccccc21
Activity [12]: Not Active | Activity [13]: Not Active | Activity [2]: Active | pIC50 [8]: 5.43 | Activity [14]: Not Active | Activity [3]: Active | Activity [5]: Active | Activity [15]: Not Active | Activity [6]: Active | pIC50 [9]: 5.21 | Activity [7]: Active

Cc1ccc(N2C(=O)CC(Sc3nncn3-c3ccccc3)C2=O)cc1 (stereo not given)
Activity [12]: Not Active | Activity [13]: Not Active | Activity [2]: Active | pIC50 [8]: 4.57 | Activity [14]: Not Active | Activity [3]: Active | Activity [5]: Active | Activity [15]: Not Active | Activity [6]: Active | pIC50 [9]: 5.01 | pIC50 [10]: 5.07 | pIC50 [11]: 4.96 | Activity [7]: Active
